Measurements taken from BindingDB's records for doi:10.1016/j.ejmech.2009.05.023 (Sun Yat-Sen University, 2009).

molecular target: T1, Polyphenol oxidase 2 (Agaricus bisporus, UniProt O42713); assay: Inhibition of mushroom tyrosinase
T1 sequence (O42713 whole entry): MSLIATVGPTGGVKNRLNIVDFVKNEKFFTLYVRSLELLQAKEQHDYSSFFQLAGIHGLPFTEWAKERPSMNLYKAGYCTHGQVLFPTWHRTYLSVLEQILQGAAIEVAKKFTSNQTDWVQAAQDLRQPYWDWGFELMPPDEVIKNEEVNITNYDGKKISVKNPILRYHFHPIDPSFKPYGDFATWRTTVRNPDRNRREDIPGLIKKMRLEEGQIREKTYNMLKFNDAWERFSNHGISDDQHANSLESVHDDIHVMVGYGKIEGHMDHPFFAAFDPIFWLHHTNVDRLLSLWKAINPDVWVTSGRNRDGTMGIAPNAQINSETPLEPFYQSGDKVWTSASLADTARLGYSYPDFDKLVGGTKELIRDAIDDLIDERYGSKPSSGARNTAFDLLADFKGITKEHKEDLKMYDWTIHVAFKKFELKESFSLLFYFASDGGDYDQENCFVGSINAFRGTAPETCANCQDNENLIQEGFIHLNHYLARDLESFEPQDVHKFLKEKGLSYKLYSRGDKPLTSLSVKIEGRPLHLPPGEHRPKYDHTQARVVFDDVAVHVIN
In short: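 Mushroom tyrosinase diphenolase assay: 1 mL reaction with 0.5 mM L-DOPA in 50 mM sodium phosphate buffer, pH 6.8, enzyme final 0.5 mg/mL, 25 °C. Compounds dissolved in DMSO (2.0% final); DMSO-only controls run. Dopachrome formation followed at 475 nm for 1 min. IC50 interpolated from dose–response curves; means of three experiments.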

Structure (SMILES)	IC50
COCCOCCOc1ccc(Cc2c(O)[nH]c(=O)[nH]c2=O)cc1 [5-(4-(2-(2-Methoxyethoxy)ethoxy)benzyl)pyrimidine-2,4,6(1H,3H,5H)trione]	> 200 µM
CCCCOCCOc1ccc(Cc2c(O)[nH]c(=O)[nH]c2=O)cc1 [5-(4-(2-Butoxyethoxy)benzyl)pyrimidine-2,4,6(1H,3H,5H)-trione]	> 200 µM
O=c1[nH]c(O)c(Cc2ccc(OCCO)cc2)c(=O)[nH]1 [5-(4-(2-Hydroxyethoxy)benzyl)pyrimidine-2,4,6(1H,3H,5H)-trione]	> 200 µM
COCCOc1ccc(Cc2c(O)[nH]c(=O)[nH]c2=O)cc1 [5-(4-(2-Methoxyethoxy)benzyl)pyrimidine-2,4,6(1H,3H,5H)-trione]	> 200 µM
COCCCCOc1ccc(Cc2c(O)[nH]c(=S)[nH]c2=O)cc1 [5-(4-(4-Methoxybutoxy)benzyl)-2-thioxodihydropyrimidine-4,6(1H,5H)-dione]	> 200 µM
O=c1[nH]c(O)c(Cc2ccc(O)cc2)c(=O)[nH]1 [5-(4-Hydroxybenzyl)pyrimidine-2,4,6(1H,3H,5H)-trione]	> 200 µM
O=c1cc(O)[nH]c(=O)[nH]1 [Barbituric acid]	> 200 µM
Oc1cc(O)nc(S)n1 [Thiobarbituric]	> 200 µM
